Experimental data from paper PMC4846470 (Psychopharmacology, 2016).
“Also recorded” adds a separate entry of the source.

Key:
[1] = target: human CB1 cannabinoid receptors (Homo sapiens, UniProt P21554); experiment: Gi agonist effect: cAMP functional assay in CHO cells expressing CB1; assay type: cell-based; conditions: for Emax: CHO, read-out: Maximum Effect (%)
[2] = test system: Male ND4 Swiss–Webster mice; experiment: Locomotor activity; assay type: in vivo; conditions: for Time of peak (maximal) locomotor depression after injection: active doses
[3] = target: human recombinant CB1 receptors (Homo sapiens, UniProt P21554); experiment: Radioligand binding to human recombinant CB1 receptors in CHO cell membranes
Chain of human recombinant CB1 receptors (P21554 whole entry): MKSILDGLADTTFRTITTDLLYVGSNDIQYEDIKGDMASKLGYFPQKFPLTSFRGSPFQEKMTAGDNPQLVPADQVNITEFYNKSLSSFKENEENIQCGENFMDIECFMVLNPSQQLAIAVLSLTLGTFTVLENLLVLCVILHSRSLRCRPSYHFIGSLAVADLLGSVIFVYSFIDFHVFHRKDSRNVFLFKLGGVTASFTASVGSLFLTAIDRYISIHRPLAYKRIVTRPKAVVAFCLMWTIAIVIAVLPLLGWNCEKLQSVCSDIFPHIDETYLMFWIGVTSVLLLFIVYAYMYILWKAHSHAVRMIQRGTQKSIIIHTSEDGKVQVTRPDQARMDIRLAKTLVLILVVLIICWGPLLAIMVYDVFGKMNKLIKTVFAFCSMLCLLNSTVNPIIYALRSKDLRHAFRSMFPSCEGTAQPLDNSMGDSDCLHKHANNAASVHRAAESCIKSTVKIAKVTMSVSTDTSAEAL

Male Sprague-Dawley rats = experiment: Drug discrimination in rats trained to discriminate Δ^9-THC; assay type: in vivo; conditions: for Effect on rate of responding: cannabinoids at doses which substituted; for Substitution for the discriminative stimulus effects of Δ^9-THC: full substitution defined as ≥80% drug-appropriate responding
Procedure, shortened: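 Vehicle: ethanol/Cremophor EL/0.9% saline 1:1:18. In tests both levers paid and data ran to first reinforcer or 20 min. Six rats per compound got all doses. Pretreatment was at locomotor peak-depression time. Rate was responses/time to first reinforcer.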

Chain of human CB1 cannabinoid receptors (P21554 whole entry): as above

| Compound | EC50 [1] [nM] | Emax [1] [%] | Time of peak (maximal) locomotor depression after injection ([2]; mice, i.p.) [min] | Ki [3] [nM] | Effect on rate of responding (Male Sprague-Dawley rats; THC-trained rats) | also measured |
| --- | --- | --- | --- | --- | --- | --- |
| O=C(c1cccc2ccccc12)c1nn(CCCCCF)c2ccccc12 [THJ-2201, (1-(5-fluoropentyl)-1H-indazol-3-yl)(naphthalen-1-yl)methanone] | 0.64 | 96.6 |  |  |  |  |
| CCCCCn1cc(C(=O)NC(C(N)=O)C(C)(C)C)c2ccccc21 (stereo not drawn) [ADBICA, N-(1-amino-3,3-dimethyl-1-oxobutan-2-yl)-1-pentyl-1H-indole-3-carboxamide] | 0.38 | 97.4 | ≤ 20 | 1.3 |  |  |
| CNC(C)Cc1ccc2c(c1)OCO2 (stereo not drawn) [MDMA, 3,4-Methylenedioxy-methamphetamine] |  |  |  |  | dose-dependently depressed rate of responding | Maximum THC-appropriate responding (Male Sprague-Dawley rats; THC-trained rats, following 1.5 mg/kg, negative control): 11%; Substitution for the discriminative stimulus effects of Δ^9-THC (Male Sprague-Dawley rats; THC-trained rats): did not substitute; also recorded: failed to substitute; Rats that failed to complete the first fixed ratio (Male Sprague-Dawley rats; following 3 mg/kg, n=9): 6 of 9 |
| CCCCCn1cc(C(=O)c2ccc(C)c3ccccc23)c2ccccc21 [JWH-122, (4-methyl-1-naphthalenyl)(1-pentyl-1H-indol-3-yl)-methanone] | 2.8 | 102 |  | 3.35 |  |  |
| CCCCCn1nc(C(=O)NC(C(N)=O)C(C)(C)C)c2ccccc21 (stereo not drawn) [ADB-PINACA, N-[1-(aminocarbonyl)-2,2-dimethylpropyl]-1-pentyl-1H-indazole-3-carboxamide] | 0.024 | 99.6 | 20 | 0.59 |  |  |
| CCCCCn1cc(C(=O)c2ccc(OC)cc2)c2ccccc21 [RCS-4, (4-methoxyphenyl)(1-pentyl-1H-indol-3-yl)methanone] | 20 | 101 |  | 22.5 | modest depression of rate of responding | Substitution for the discriminative stimulus effects of Δ^9-THC (Male Sprague-Dawley rats; THC-trained rats): full substitution |
| CCCCCn1cc(C(=O)c2ccc(CC)c3ccccc23)c2ccccc21 [JWH-210, (4-ethyl-1-naphthalenyl)(1-pentyl-1H-indol-3-yl)-methanone] | 111 | 98.2 |  | 1.01 | modest depression of rate of responding | Mice with tremors upon handling ([2]; 8 h following 10 mg/kg i.p.): 6 of 8 |
| CCCCCc1cc(O)c2c(c1)OC(C)(C)[C@@H]1CCC(C)=C[C@@H]21 [Δ^9-THC, Δ^9-Tetrahydrocannabinol, reference compound] |  |  | 30 to 60 |  |  | ED50 Drug Discrimination (discriminative stimulus effects) (Male Sprague-Dawley rats; THC-trained rats, i.p., mean with 95% confidence interval): 1.15 (0.21 to 6.27) mg/kg; ED50 Locomotor Activity (locomotor depressant effects) ([2]; mice, i.p., dose producing 1/2 maximal depression, mean with 95% confidence interval): 12.99 (2.51 to 67.21) mg/kg |
